# Bioassay records (PubChem)
# CDK5 p35 inh = inhibitors of human CDK5/p35 kinase, primary screen, biochemical, single concentration; 330,000 compounds, 0.01% hits; inhibition, % at 10 µM; Cyclin-dependent kinase 5 (Homo sapiens) + Cyclin-dependent kinase 5 activator 1 (Homo …; Recombinant CDK5/p35, ADP-Glo luminescence, 60 min;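 active = highest replicate inhibition of at least 50% and at least 75% of replicates reaching 50%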;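 note: plate controls were DMSO neutral control for no effect and GW8510 at 10 µM for full effect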
# GSK3A inh = blockers of GSK3A enzyme activity – biochemical, luminescence, cell-free homogeneous, HTS, primary screen; 320,000 compounds, 0.1% hits; AID 2650, 2010; Glycogen synthase kinase-3 alpha (Homo sapiens), P49840; GSK-3 alpha kinase, ADP-Glo luminescence, 60 min; inhibition, % at 10 µM;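 active = more than half of replicates show inhibition above 20%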;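 note: GST-tagged GSK-3 alpha with peptide substrate and 25 µM ATP; 0% = DMSO neutral wells and 100% = GW8510 positive control wells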
# STK33 kinase inh = inhibitors of purified STK33 kinase, primary screen, biochemical, ADP-Glo luminescence, homogeneous, cell-free | Serine/threonine-protein kinase 33 (Homo sapiens), Q9BYT3 | MBP phosphorylation | inhibition, % at 10 µM | 320,000 compounds, 0.073% hits;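 active = inhibition at or above 25%, using the most active replicate where run in duplicate; inactive = inhibition below 25%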
# GSK3B inh = human GSK3beta kinase inhibitors, primary screen, biochemical, cell-free homogeneous, HTS. Glycogen synthase kinase-3 beta (Homo sapiens), P49841. AID 2097, 2009. activity score (negative = inhibition), % at 10 µM. GST-GSK3beta kinase, ADP-Glo luminescence, 60 min; stronger effect = lower value. 300,000 compounds, 0.038% hits;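 active = more than half of replicate wells score below -50%, meaning over 50% inhibition versus plate controls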;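 note: 0% = median DMSO wells and -100% = median GW8510 positive control wells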
# Target sequence (P49841 whole entry, looked up): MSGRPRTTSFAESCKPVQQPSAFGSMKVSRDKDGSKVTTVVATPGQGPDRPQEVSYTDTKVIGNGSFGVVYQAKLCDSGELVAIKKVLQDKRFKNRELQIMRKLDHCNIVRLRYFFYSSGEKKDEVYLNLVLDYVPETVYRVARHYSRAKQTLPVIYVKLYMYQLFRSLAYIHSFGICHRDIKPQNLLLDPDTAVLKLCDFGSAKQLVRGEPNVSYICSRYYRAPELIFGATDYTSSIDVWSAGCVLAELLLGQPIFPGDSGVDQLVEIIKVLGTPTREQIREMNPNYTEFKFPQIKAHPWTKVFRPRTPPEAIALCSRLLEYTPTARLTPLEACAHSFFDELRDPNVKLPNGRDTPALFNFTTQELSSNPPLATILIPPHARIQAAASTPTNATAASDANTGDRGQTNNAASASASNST
#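 Assay system: GST-fused GSK3beta enzyme, cell-free / Medium: Tris pH 7.5 buffer with MgCl2, DTT, BSA, heparin / Also added: peptide substrate plus 25 µM ATP (final) / Compound: 10 µM single point / Timing: kinase reaction with compound 60 min at room temperature / Detection: ADP-Glo luminescence / Benchmarks: DMSO neutral wells and GW8510 at 20 µM as positive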
# DYRK1A inh = rat Dyrk1A kinase inhibitors, primary screen, biochemical, single point, plate reader; inhibition, % at 12.5 µM; 310,000 compounds, 0.43% hits; ADP-Glo luminescence, NFATc1 peptide; Dual specificity tyrosine-phosphorylation-regulated kinase 1A (Rattus norvegicus), Q63470; AID 504441, 2011; in the data active = inhibition above about 50%;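 note: plate controls were vehicle with enzyme for no effect and no enzyme for full effect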
# Dyrk1A artifact = ADP-Glo luciferase interference without Dyrk1A, dose response, artefact control for Dyrk1A inhibitor project, biochemical, luminescence, cherry-pick, set 02; shares compounds with DYRK1A inh; ADP-Glo luciferase artifact assay, no Dyrk1A; AC50, µM (series often up to 12 µM), inactives show top-dose activity change, negative = inhibition; 1,300 tested, under 10 active;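 active = fitted half-maximal dose AC50 no more than ten times the top valid tested dose, with luminescence dropping as dose rises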
# The depositor's hits bear a star; . = not tested or not shown. The full list was thinned out, with hits kept by preference.
SMILES,CDK5 p35 inh,GSK3A inh,STK33 kinase inh,GSK3B inh,DYRK1A inh,Dyrk1A artifact
CCC(C)NC(=O)C1CCCN(S(=O)(=O)c2ccc3c(c2)CC(C)N3C(C)=O)C1 (centres undefined),-1.7,0.0,-0.9,-0.3,-3.9,.
COc1cccc(-n2sc3c(c2=S)-c2cc(OC)ccc2NC3(C)C)c1,0.2,0.2,-1.9,0.4,-3.3,.
O=C1[C@@H]2C(c3cccnc3)=NO[C@@H]2C(=O)N1c1ccc(Br)cc1,-0.8,1.2,-0.3,1.8,7.3,.
N=C1/C(=C\c2ccc(-c3cccc(C(=O)O)c3)o2)C(=O)N=C2SC=C(c3ccccc3)N12,0.4,2.0,3.2,-0.1,60.8*,7.7%
CC(=O)Nc1cccc(-c2cnc(N)c(C(=O)c3cccnc3)n2)c1,9.1,88.5*,12.8,.,88.2*,12.9%
O=c1cc[nH]c2c1ccc1cccnc12,-4.4,.,1.2,-11.7,81.0*,9.5%
O=C(O)c1ccc(NS(=O)(=O)c2cccc(C(=O)Nc3ccc([N+](=O)[O-])cc3)c2)cc1,1.1,-1.6,-1.7,4.9,.,.
O=C(NNc1cc(C(F)(F)F)ccc1Cl)c1ccc(=O)[nH]c1,-2.7,-0.5,-0.7,-4.0,5.9,.
O=S(=O)(Nc1c(S(=O)(=O)c2ccccc2)c2nc3ccccc3nc2n1C1CCCCC1)c1ccccc1,0.9,2.3,0.2,-0.6,74.9*,10.2%
CCN1CCN(c2nc(Nc3cccc(C)c3)nc(N)c2[N+](=O)[O-])CC1,5.3,12.2,2.6,-0.1,59.8*,8.2%
CC(C)Cn1nc(NC(=O)c2cccs2)c2cc3ccccc3nc21,1.8,-7.9,-0.6,-8.1,14.4,.
CCC(=O)Nc1cccc(-c2cn3ccccc3n2)c1,-1.0,2.2,-1.0,3.9,3.2,.
COC(=O)c1oc2ccc(OC)cc2c1N,0.7,5.4,1.3,-7.0,69.6*,10.5%
COC1(OC)N=C(N)C2(C#N)C(c3ccc(F)cc3)C12C#N (centres undefined),-3.8,0.7,-1.5,0.7,13.0,.
COC(=O)c1cc(C#N)c(N2CCOCC2)nc1C,-0.1,0.5,0.7,0.9,-3.8,.
COc1ccc2c(c1)OC[C@H]1[C@H]2N2C(=O)CN(CC3CCCO3)C(=O)[C@@]2(C)[C@H]1c1ccccc1 (some centres undefined),0.6,0.5,-1.4,.,50.2*,7.7%
COc1ccc(-c2cc(-c3nnc(-c4ccncc4)o3)c3ccccc3n2)cc1,-0.5,-1.7,-1.8,-1.5,-5.8,.
COc1ccc(NC(=O)/C(C#N)=C\c2ccc(-c3cccc(C(=O)O)c3C)o2)cc1,0.1,-9.8,6.1,-0.1,77.7*,9.8%
CC1(C)Nc2ccc(O)cc2-c2c1ssc2=S,0.4,35.7,1.2,-36.9,52.1*,9.0%
CC(C)(O)[C@H](O)COc1c2ccoc2cc2oc(=O)ccc12,0.3,1.7,0.3,0.7,47.8,.
N#CC(C#N)=C1C=CC=CN1/C(=C\c1ccco1)C(=O)c1ccccc1,0.2,1.4,2.8,.,62.6*,6.4%
c1ccc(-c2nnc(-c3ccccc3)c(-c3c[nH]c4ccccc34)n2)cc1,0.0,3.2,2.2,-4.2,1.6,.
c1coc(CNc2nc(-c3cccs3)cs2)c1,-2.4,1.9,3.6,0.9,-8.6,.
O=[N+]([O-])c1cc(S(=O)(=O)Oc2ccccc2)ccc1Cl,-5.8,.,.,.,.,.
CCN1C(=O)/C(=C2/Sc3ccccc3N2CC)S/C1=N\c1ncn[nH]1,1.5,10.5,9.3,-1.4,61.0*,8.9%
SMILES,CDK5 p35 inh,GSK3A inh,STK33 kinase inh,GSK3B inh,DYRK1A inh,Dyrk1A artifact
CC(=O)O[C@H](COc1c2ccoc2cc2oc(=O)ccc12)C(C)(C)O,-0.2,-1.7,1.6,.,68.2*,9.6%
COc1ccc(NC(=O)c2sc3nc(C)nc(N4CCOCC4)c3c2C)c(OC)c1,-7.4,-1.5,-0.4,9.0,-0.4,.
CCCCC(CC)CN=C(N)NC(N)=NCCCCCCN=C(N)NC(N)=NCC(CC)CCCC (centres undefined),-2.3,19.6,28.9*,.,52.2*,12.0%
O=C(O)c1ccc2c(=O)n3cc(C(=O)c4ccccc4O)cc(Cl)c3nc2c1,-1.6,2.7,4.4,-4.1,43.0,.
Oc1ccc(/C=N/n2c(C3CCCCC3)n[nH]c2=S)c(O)c1,5.5,20.0,11.7,-10.2,82.7*,8.9%
Cc1cc2c(cc1S(=O)(=O)CCC(=O)NC1CCCCC1C)OCC(=O)N2 (centres undefined),2.9,5.2,2.7,3.2,2.9,.
COc1ccc(-c2cnnc(N/N=C/c3ccc(O)c(O)c3)n2)cc1,-1.4,0.8,2.5,2.4,67.7*,8.2%
CN(C)c1ccc(C=NCC2(O)CCOC(C)(C)C2)cc1 (centres undefined),0.7,-1.6,-1.5,0.8,-3.5,.
CCC(=O)Nc1c(C#N)c2nc3ccccc3nc2n1C1CCCCC1,5.1,9.9,-1.7,-11.1,43.8,.
N#Cc1c2n(c3c(=O)[nH]cnc13)CCCC2,3.0,19.6,1.7,1.1,1.9,.
O=C(/C=C/c1ccccc1)Nc1cccc(C(=O)NC2CC2)c1,0.3,.,.,.,62.6*,8.1%
O=C(O)C1(O)C[C@@H](O)C(O)[C@H](O)C1 (some centres undefined),-0.6,.,.,.,2.2,.
O=C(CSc1nc2[nH]ncc2c(=O)n1-c1ccccc1)NCc1cccs1,0.8,5.1,0.2,-2.8,-5.1,.
Oc1ccc(-c2csc(NCc3ccco3)n2)cc1,-0.3,4.9,0.7,-1.3,52.1*,5.8%
C(=N\Nc1ncnc2nc[nH]c12)/c1cccs1,24.3,42.6,4.7,-48.8,66.0*,-0.8%
COc1ccc(-c2nn(-c3ccccc3)cc2CO)cc1,2.2,-0.7,0.5,-1.3,62.1*,12.9%
c1cnc(-c2nnc3n2CCCCC3)cn1,-1.9,1.9,0.9,-0.3,5.1,.
Oc1ccc(/C=N/NC(=S)Nc2cccnc2)cc1,-0.7,8.5,3.3,-1.7,4.9,.
CS(=O)(=O)Nc1ccc(-c2ccc(/C=C3\SC(N)=NC3=O)o2)cc1,5.2,55.3*,-1.3,0.5,83.6*,9.7%
CN1CCN(S(=O)(=O)c2cccc(C(=O)Oc3ccc(C(C)(C)C)cc3)c2)CC1,-0.6,-0.3,-0.6,4.2,15.2,.
COC(=O)CC1C(=O)NCCN1C(=O)Nc1ccc(Cl)c(Cl)c1 (centres undefined),-3.3,0.4,-2.1,-10.5,0.3,.
Cc1nc(N)sc1-c1csc(Nc2ccccc2)n1,0.3,3.2,-0.1,-1.7,52.0*,7.6%
CCOC(=O)/C(N=Nc1c(C)n(C)n(-c2ccccc2)c1=O)=C(/O)c1ccccc1,0.6,-0.6,-1.0,-1.1,1.0,.
COc1c(O)cc2oc(-c3ccc(O)cc3)cc(=O)c2c1O,10.1,6.0,6.5,-2.7,30.3,.
